LEDGF integ inh: blocks HIV-1 LEDGF/p75-dependent DNA integration; inhibition, % at 3.7 µM; 370,000 compounds, 0.64% hits; TR-FRET IN-LEDGF/p75 DNA integration, Eu/Cy5;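 active = inhibition above the screen-wide mean plus 3 SD, cut at about 13% in these data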;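 note: signal is the Cy5 over europium emission ratio at 671 and 618 nm; 0% = plate median of compound wells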
Casp6 inh: inhibitors of human caspase-6; P55212; inhibition, % at 12.5 µM; purified caspase-6, Z-VEID-R110 cleavage fluorescence; 350,000 compounds, 0.53% hits;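 active = mean inhibition across replicates at least about 35%, with every replicate also reaching that limit, limit read from the data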;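 note: 0% = median of neutral control wells and 100% = no fluorescence left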
TDP2 absorb: TDP2 (human) inhibition, absorbance primary screen; O95551; recombinant TDP2, T5PNP hydrolysis, p-nitrophenol absorbance 415 nm; inhibition, % at 12.8 µM; 370,000 compounds, 0.34% hits;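 active = inhibition above the mean of all tested compounds plus 3 SD, set per campaign, cut at about 25% in these data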;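 note: 0% = DMSO with enzyme and 100% = buffer with substrate but no TDP2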
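System – recombinant human TDP2 · Quantity – TDP2 enzyme at 120 nM final · Doses – single concentration, 12.8 µM nominal, with 1% DMSO · Incubation – 2 h at 37 °C · Measured by – epi absorbance of p-nitrophenol freed from T5PNP by hydrolysis · Read-out – % inhibition relative to enzyme-containing and enzyme-free wells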
MBD2 DNA inh: MBD2-methylated oligo binding inhibition; 370,000 compounds, 0.31% hits; inhibition, % at 4.4 µM; TR-FRET, MBD2 binding to methylated oligonucleotide; in the data active = inhibition above about 13%
UHRF1 MBD2 ctr: blocks human UHRF1 binding to methylated DNA; Q96T88; UHRF1 binding to methylated oligo, TR-FRET; inhibition, % at 4.4 µM; 370,000 compounds, 0.75% hits; in the data active = inhibition above about 21%;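 note: UHRF1 SRA domain binding a hemimethylated CpG hairpin DNA probe; 0% = median of test compound wells and 100% = reference inhibitor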
NSD2 inh: inhibitors of human histone methyltransferase NSD2. NSD2 peptide methylation, AlphaScreen, 120 min. O96028. inhibition, % at 12.5 µM. AID 743445. 310,000 compounds, 0.54% hits; in the data active = inhibition above about 50%
Target sequence (O96028 whole entry, looked up): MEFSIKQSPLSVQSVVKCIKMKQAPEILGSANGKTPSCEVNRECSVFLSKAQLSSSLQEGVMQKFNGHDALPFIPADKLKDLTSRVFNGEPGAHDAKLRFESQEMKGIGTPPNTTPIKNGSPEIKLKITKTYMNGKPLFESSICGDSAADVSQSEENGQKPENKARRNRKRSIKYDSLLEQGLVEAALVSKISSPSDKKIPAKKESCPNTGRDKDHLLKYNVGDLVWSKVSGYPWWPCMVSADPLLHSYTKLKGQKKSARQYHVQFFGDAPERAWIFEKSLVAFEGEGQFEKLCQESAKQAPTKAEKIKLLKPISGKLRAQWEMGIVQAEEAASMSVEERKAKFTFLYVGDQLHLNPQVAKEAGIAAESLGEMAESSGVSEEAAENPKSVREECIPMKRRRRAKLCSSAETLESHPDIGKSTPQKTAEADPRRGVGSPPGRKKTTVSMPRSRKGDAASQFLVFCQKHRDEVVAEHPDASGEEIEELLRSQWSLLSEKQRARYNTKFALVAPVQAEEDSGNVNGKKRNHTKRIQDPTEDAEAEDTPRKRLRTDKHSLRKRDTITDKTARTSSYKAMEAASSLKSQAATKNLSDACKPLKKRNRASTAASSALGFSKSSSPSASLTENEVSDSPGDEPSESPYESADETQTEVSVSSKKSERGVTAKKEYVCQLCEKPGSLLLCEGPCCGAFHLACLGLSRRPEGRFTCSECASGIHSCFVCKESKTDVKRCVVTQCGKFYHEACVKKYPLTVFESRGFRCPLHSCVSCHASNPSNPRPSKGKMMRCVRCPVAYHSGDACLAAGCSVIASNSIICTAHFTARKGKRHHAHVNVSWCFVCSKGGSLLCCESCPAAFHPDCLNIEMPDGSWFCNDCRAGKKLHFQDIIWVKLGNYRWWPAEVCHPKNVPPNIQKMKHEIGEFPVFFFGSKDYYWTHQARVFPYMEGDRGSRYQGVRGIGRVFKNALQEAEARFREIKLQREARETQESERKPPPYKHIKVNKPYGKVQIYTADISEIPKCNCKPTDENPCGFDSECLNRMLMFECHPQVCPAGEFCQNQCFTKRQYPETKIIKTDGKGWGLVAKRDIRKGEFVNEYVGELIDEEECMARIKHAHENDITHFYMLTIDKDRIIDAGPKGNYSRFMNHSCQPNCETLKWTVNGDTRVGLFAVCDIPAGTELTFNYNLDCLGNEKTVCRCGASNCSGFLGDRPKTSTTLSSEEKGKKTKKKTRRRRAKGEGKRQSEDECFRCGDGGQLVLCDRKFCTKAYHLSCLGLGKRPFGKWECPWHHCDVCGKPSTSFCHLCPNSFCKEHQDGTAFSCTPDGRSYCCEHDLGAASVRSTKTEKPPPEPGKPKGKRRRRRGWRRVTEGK
UHRF1 DNA bind: inhibits human UHRF1 binding to methylated oligonucleotide, MBD2 counter-screen; shares compounds with MBD2 DNA inh; TR-FRET; inhibition, % at 4.4 µM; 1,000 compounds, 25% hits; AID 720530; in the data active = inhibition above about 21%;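 note: UHRF1 SRA domain binding a labeled hemimethylated CpG hairpin DNA; 0% = vehicle only and 100% = reference inhibitor with vehicle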
MBD2 confirm: confirmation of human MBD2-DBD methylated oligonucleotide binding inhibitors. inhibition, % at 4.4 µM. TR-FRET MBD2-DBD binding to methylated oligonucleotide. shares compounds with MBD2 DNA inh. 1,000 compounds, 26% hits. AID 720531
TDP2 confirm: human TDP2 inhibition, confirmation; shares compounds with TDP2 absorb; recombinant human TDP2, absorbance read-out; inhibition, % at 12.8 µM; 1,100 compounds, 22% hits; AID 743263; in the data active = inhibition above about 25%;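 note: 0% = vehicle with enzyme and 100% = no enzyme buffer only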
IN multimer act: HIV-1 integrase multimerization activation, counter-screen. AID 1053131. 2,000 compounds, 17% hits. shares compounds with LEDGF integ inh. TR-FRET HIV-1 integrase multimerization, biochemical. activation, % at 7.7 µM; in the data active = activation above about 8.9%
TR-FRET interf: optically interferes with TR-FRET readout in LEDGF counter-screen; TR-FRET optical interference counterscreen, HIV-1 IN multimerization; shares compounds with LEDGF integ inh; inhibition, % at 7.7 µM; 2,000 tested, under 10 active;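 active = inhibition above the mean over all tested compounds plus 3 SD, which no compound reached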;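 note: 0% = integrase with antibodies and DMSO and 100% = antibodies without integrase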
IN-LEDGF confirm: confirmation of HIV-1 LEDGF/p75-dependent integration inhibitors | TR-FRET LEDGF/p75-dependent HIV-1 integration, biochemical | 2,000 compounds, 36% hits | inhibition, % at 3.7 µM | shares compounds with LEDGF integ inh
* marks the source's active call; other numbers are inactive results. Shown are actives, neighbours in structure and some others; about 1.9% of the full set was active somewhere. Cut-off read from the data, not from the text of the source, unless noted: active = inhibition above about 14%; inactive = the rest.

How did CCOC(=O)c1cc(-c2cccs2)nn1CCC#N do in these assays?
LEDGF integ inh: 0; TDP2 absorb: 5; MBD2 DNA inh: -2; UHRF1 MBD2 ctr: -1; NSD2 inh: 2

Results for N[C@@H](Cc1ccc(O)c(O)c1)C(=O)O ?
LEDGF integ inh: 89*; TDP2 absorb: 8; MBD2 DNA inh: 34*; UHRF1 MBD2 ctr: 67*; UHRF1 DNA bind: 96*; MBD2 confirm: 59*; IN multimer act: 53*; TR-FRET interf: -267; IN-LEDGF confirm: 93*

How did Cc1cccc(N=C2NC(=O)/C(=C/C=C/c3ccco3)S2)c1C do in these assays?
LEDGF integ inh: 49*; TDP2 absorb: 14; MBD2 DNA inh: 17*; UHRF1 MBD2 ctr: 48*; NSD2 inh: 14; UHRF1 DNA bind: 21*; MBD2 confirm: 9; IN multimer act: 9.7*; TR-FRET interf: -35; IN-LEDGF confirm: 63*

How did CSc1nc(N(CCO)CCO)c2sc3nc(-c4ccco4)c4c(c3c2n1)CCC4 do in these assays?
LEDGF integ inh: 16*; TDP2 absorb: 1; MBD2 DNA inh: 18*; UHRF1 MBD2 ctr: 24*; NSD2 inh: 0; UHRF1 DNA bind: 31*; MBD2 confirm: 36*; IN multimer act: 12*; TR-FRET interf: -60; IN-LEDGF confirm: 53*

How did COC(=O)c1nc(-c2ccccc2)nc(-c2ccccc2)c1C(=O)OC do in these assays?
LEDGF integ inh: -9; Casp6 inh: -1; TDP2 absorb: -13; MBD2 DNA inh: -3; UHRF1 MBD2 ctr: 0; NSD2 inh: -2

Results for COc1ccc(CCNC(=O)c2nn(C)cc2Cl)cc1 ?
LEDGF integ inh: 1; Casp6 inh: 3; TDP2 absorb: 1; MBD2 DNA inh: 1; UHRF1 MBD2 ctr: 1

Results for O=C1OC(c2ccc(Cl)cc2)=N/C1=C\C=C\c1ccco1 ?
LEDGF integ inh: 36*; Casp6 inh: 64*; TDP2 absorb: 13; MBD2 DNA inh: 14*; UHRF1 MBD2 ctr: 40*; NSD2 inh: 0; UHRF1 DNA bind: 11; MBD2 confirm: 0; IN multimer act: -1; TR-FRET interf: 4; IN-LEDGF confirm: -1

Results for O=S(=O)(Nc1cc2nc3ccccc3nc2n1Cc1ccccc1)c1ccc(Cl)cc1 ?
LEDGF integ inh: 24*; Casp6 inh: 7; TDP2 absorb: 107*; MBD2 DNA inh: 16*; UHRF1 MBD2 ctr: 16; NSD2 inh: 0; UHRF1 DNA bind: 1; MBD2 confirm: 18*; TDP2 confirm: 93*; IN multimer act: 1; TR-FRET interf: -3; IN-LEDGF confirm: 73*

How did COc1ccc(-c2nc3cc(C)c(Br)c(C)n3c2Cc2ccsc2)cc1OC do in these assays?
LEDGF integ inh: 0; Casp6 inh: -2; TDP2 absorb: 10; MBD2 DNA inh: 2; UHRF1 MBD2 ctr: 1

What do the screens show for `O=C(O)c1cc(-c2ccco2)nc2ccccc12`?
LEDGF integ inh: 7; Casp6 inh: 29; TDP2 absorb: 1; MBD2 DNA inh: 3; UHRF1 MBD2 ctr: 18

What do the screens show for `COc1cc(/C=C/C=C2/CC/C(=C/C=C/c3ccc(O)c(OC)c3)C2=O)ccc1O`?
LEDGF integ inh: 92*; Casp6 inh: 52*; TDP2 absorb: -8; MBD2 DNA inh: 31*; UHRF1 MBD2 ctr: 58*; NSD2 inh: 1; UHRF1 DNA bind: 16; MBD2 confirm: 7; IN multimer act: 26*; TR-FRET interf: -131; IN-LEDGF confirm: 54*

Results for Nc1ccc(-c2nc3ccc(N)cc3[nH]2)cc1 ?
LEDGF integ inh: -6; Casp6 inh: 7; TDP2 absorb: 7; MBD2 DNA inh: 0; UHRF1 MBD2 ctr: -7; NSD2 inh: 4

How did COCCNC(=O)C1(C)CCCN(C(=O)c2ccc(C(=O)OC)cc2)C1 (configuration not stated) do in these assays?
LEDGF integ inh: 15*; Casp6 inh: -1; TDP2 absorb: 6; MBD2 DNA inh: 16*; UHRF1 MBD2 ctr: 20; NSD2 inh: -2; UHRF1 DNA bind: -2; MBD2 confirm: 3; IN multimer act: -1; TR-FRET interf: 4; IN-LEDGF confirm: 2

How did COc1ccc(NC(=O)CSc2sc3c(O)cc(=O)[nH]c3c2C#N)c(OC)c1 do in these assays?
LEDGF integ inh: 16*; Casp6 inh: 59*; TDP2 absorb: 0; MBD2 DNA inh: 30*; UHRF1 MBD2 ctr: 56*; NSD2 inh: 47; UHRF1 DNA bind: 22*; MBD2 confirm: 12; IN multimer act: 21*; TR-FRET interf: -106; IN-LEDGF confirm: 34*

What do the screens show for `CCCN1[C@@H]2c3ccc(-c4cccc(OC)c4)c(=O)n3C[C@H]1[C@H](CO)[C@H]2C(=O)NCC`?
Casp6 inh: 1

How did O=C(O)c1ccc(N/N=C/C2=C(N3CCOCC3)C(=C\c3ccccc3)/CC2)cc1 do in these assays?
LEDGF integ inh: 54*; Casp6 inh: 12; TDP2 absorb: 21; MBD2 DNA inh: 19*; UHRF1 MBD2 ctr: 51*; NSD2 inh: 31; UHRF1 DNA bind: 2; MBD2 confirm: 6; IN multimer act: 2; TR-FRET interf: -8; IN-LEDGF confirm: 17*

How did Cc1csc(NC(=O)CSc2sc3c(O)cc(=O)[nH]c3c2C#N)n1 do in these assays?
LEDGF integ inh: 38*; Casp6 inh: 79*; TDP2 absorb: 8; MBD2 DNA inh: 52*; UHRF1 MBD2 ctr: 79*; NSD2 inh: 41; UHRF1 DNA bind: 11; MBD2 confirm: 7; IN multimer act: 41*; TR-FRET interf: -144; IN-LEDGF confirm: 20*

What do the screens show for `Cc1noc(C)c1S(=O)(=O)Nc1ccc2c(c1)C(=O)N([C@H](C)CO)C[C@@H](C)[C@@H](CN(C)S(=O)(=O)c1ccc(F)cc1)OCCCC[C@H](C)O2`?
Casp6 inh: 1

What do the screens show for `Cc1ccc(S(=O)(=O)N(C)C[C@@H]2Oc3ccc(NS(=O)(=O)c4ccccc4)cc3C(=O)N([C@H](C)CO)C[C@H]2C)cc1`?
Casp6 inh: 4

What do the screens show for `Cc1csc(N/N=C/c2ccc([N+](=O)[O-])cc2)n1`?
LEDGF integ inh: -1; Casp6 inh: 4; TDP2 absorb: -5; MBD2 DNA inh: 4; UHRF1 MBD2 ctr: 0; NSD2 inh: 5

Screens: PubChem BioAssay, several laboratories
